Source: ChEMBL document CHEMBL1153527, “Discovery of a novel series of quinolone and naphthyridine derivatives as potential topoisomerase I inhibitors by scaffold modification” (J Med Chem, 2009)
The source made the active and inactive calls. No cut-off for these calls is given here.

What was measured:
HT-29 [1] = test: Cell cycle distribution in human HT-29 cells assessed as accumulation at S phase at 0.1 uM after 48 hrs by flow cytometry; format: functional, cell-based
How it was run: (§1)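 HT-29 cells were exposed to vehicle or compound for 6, 12, 24 or 48 h. Attached and floating cells were collected by trypsin-EDTA, fixed in 70% ethanol, and treated with 0.1% Triton X-100 for 30 min. They were stained with 50 μg/mL PI plus 50 μg/mL RNase A for 30 min in the dark at room temperature. 10000 cells were read by FL2 at 488 nm excitation. S-phase and sub-G1 (apoptotic) fractions are expressed as % of total cells.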

HT-29 [2] = test: Cell cycle distribution in human HT-29 cells assessed as accumulation at sub-G1 phase at 0.1 uM after 48 hrs by flow cytometry; format: functional, cell-based; how it was run: as §1
HT-29 [3] = test: Induction of apoptosis in human HT-29 cells assessed as increase in accumulation at sub-G1 phase at 0.1 uM after 48 hrs by flow cytometry; format: functional; how it was run: as §1
[4] = target: T1, DNA topoisomerase 1 (Homo sapiens) (UniProt P11387); test: Induction of human topoisomerase 1-mediated chromosomal DNA strand breaks in HT-29 cells at 10 uM after 1 hr by comet assay; format: cell-based
T1 sequence (whole entry): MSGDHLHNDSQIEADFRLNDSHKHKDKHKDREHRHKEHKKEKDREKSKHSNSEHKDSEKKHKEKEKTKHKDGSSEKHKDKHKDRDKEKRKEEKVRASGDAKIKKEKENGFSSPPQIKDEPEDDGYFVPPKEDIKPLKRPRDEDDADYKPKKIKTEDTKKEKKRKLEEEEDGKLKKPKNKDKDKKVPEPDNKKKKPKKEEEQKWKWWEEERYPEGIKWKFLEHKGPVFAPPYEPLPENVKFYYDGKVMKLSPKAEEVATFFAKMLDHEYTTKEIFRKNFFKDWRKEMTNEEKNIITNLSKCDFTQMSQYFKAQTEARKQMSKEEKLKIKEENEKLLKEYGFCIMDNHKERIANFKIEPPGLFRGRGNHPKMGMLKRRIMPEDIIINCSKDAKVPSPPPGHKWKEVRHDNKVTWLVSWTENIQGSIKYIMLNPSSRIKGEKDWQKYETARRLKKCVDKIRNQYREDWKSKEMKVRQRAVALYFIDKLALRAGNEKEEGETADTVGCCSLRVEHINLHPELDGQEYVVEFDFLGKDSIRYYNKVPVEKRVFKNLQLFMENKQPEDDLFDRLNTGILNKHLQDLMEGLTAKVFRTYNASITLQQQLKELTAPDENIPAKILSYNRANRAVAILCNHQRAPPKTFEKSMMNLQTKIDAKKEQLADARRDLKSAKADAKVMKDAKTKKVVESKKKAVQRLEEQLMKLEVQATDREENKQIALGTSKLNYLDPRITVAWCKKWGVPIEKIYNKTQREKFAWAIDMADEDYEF
How it was run: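 HT-29 cells were seeded at 1 × 10^4 per well and attached overnight, then treated for 1 h. Untreated cells served as negative control. Cells in low-melting agarose on precoated slides were lysed at pH 10.5 for 30 min at 4 °C and unwound in 300 mM NaOH/1 mM EDTA (pH >13) for 30 min at 4 °C. Electrophoresis ran 10 min at 16 V, with SYBR Gold staining. Read-out was mean % tail DNA from ≥50 nuclei, duplicates in three independent experiments.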

[5] = Cytotoxicity against estrogen receptor-negative human […] cells expressing p53 mutant after 48 hrs by SRB assay; format: functional, cell-based
How it was run: (§2)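 Cell lines came from CCRC, Taiwan. Cells were seeded at about 5 × 10^3 per well and left overnight. They were then given serum-free medium containing 0-10 μM compound (0.08-10 μM serial dilutions) for 48 h at 37 °C. Cells were fixed with TCA (10% final), stained with SRB (0.4% final), and the dye was dissolved in 10 mM Tris with A515 read. IC50 was taken from a fitted log concentration-response curve.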

A549 = test: Cytotoxicity against human A549 cells expressing wild type p53 after 48 hrs by SRB assay; format: functional, cell-based; conditions: A549, 48 h; how it was run: as §2
HepG2 = test: Cytotoxicity against human HepG2 cells expressing wild type p53 after 48 hrs by SRB assay; format: functional, cell-based; conditions: HepG2, 48 h; how it was run: as §2
HeLa = test: Cytotoxicity against p53-deficient human HeLa cells after 48 hrs by SRB assay; format: functional, cell-based; how it was run: as §2
HT-29 [6] = test: Cytotoxicity against human HT-29 cells expressing p53 mutant after 48 hrs by SRB assay; format: functional, cell-based; conditions: HT-29, 48 h; how it was run: as §2
AGS = test: Cytotoxicity against human AGS cells expressing wild type p53 after 48 hrs by SRB assay; format: functional, cell-based; how it was run: as §2
MCF7 = test: Cytotoxicity against estrogen receptor-positive human MCF7 cells expressing wild type p53 after 48 hrs by SRB assay; format: functional, cell-based; conditions: MCF7, 48 h; how it was run: as §2
[7] = Cytotoxicity against p53-deficient human Hep3B cells after 48 hrs by SRB assay; format: functional, cell-based, Hep 3B2; how it was run: as §2
PC-3 = test: Cytotoxicity against p53-deficient human PC3 cells after 48 hrs by SRB assay; format: functional, cell-based; conditions: PC-3, 48 h; how it was run: as §2
U-937 = test: Cytotoxicity against human U937 cells expressing p53 mutant after 48 hrs by SRB assay; format: functional, cell-based; conditions: U-937, 48 h
THP-1 = test: Cytotoxicity against human THP1 cells expressing p53 mutant after 48 hrs by SRB assay; format: functional, cell-based; conditions: THP-1, 48 h
K562 = test: Cytotoxicity against p53-deficient human K562 cells after 48 hrs by SRB assay; format: functional, cell-based; conditions: K562, 48 h
HT-29 [8] = test: Cell cycle distribution in human HT-29 cells assessed as accumulation at S phase at 0.1 uM after 6 hrs by flow cytometry; format: functional, cell-based; how it was run: as §1
HT-29 [9] = test: Cell cycle distribution in human HT-29 cells assessed as accumulation at S phase at 0.1 uM after 12 hrs by flow cytometry; format: functional, cell-based; how it was run: as §1
HT-29 [10] = test: Cell cycle distribution in human HT-29 cells assessed as accumulation at S phase at 0.1 uM after 24 hrs by flow cytometry; format: functional, cell-based; how it was run: as §1
KB = test: Cytotoxicity against human KB cells after 48 hrs by MTT assay; format: functional, cell-based
A2780 = test: Cytotoxicity against human A2780 cells after 48 hrs by MTT assay; format: functional, cell-based; conditions: A2780, 48 h
Bel-7402 = test: Cytotoxicity against human Bel7402 cells after 48 hrs by MTT assay; format: functional, cell-based; conditions: Bel-7402, 48 h
[11] = target: T1, DNA topoisomerase 1 (Homo sapiens); test: Inhibition of DNA topoisomerase 1-mediated supercoiled Escherichia coli pBR322 DNA relaxation upto 25 uM after 30 mins
[12] = Solubility in assay condition at 50 uM; format: physicochemical
HT-29 [13] = test: Antitumor activity against human HT-29 cells xenografted in athymic BALB/c nude mouse at 5 mg/kg, ip for 2 days measured after 30 days relative to placebo control; format: functional; conditions: route intraperitoneal
How it was run: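 Female athymic BALB/c nude mice (35-40 days old, 18-22 g). HT-29 tumours first grown from 1 × 10^7 cells injected s.c. in the axillary fossa, then excised and transplanted. Treatment started at 100-300 mm3. Groups of n=6 were dosed i.p. daily in 400 μL: saline for 10 days, 5 mg/kg for 2 days, or 75/150 mg/kg for 10 days. Caliper volume was V=1/2·a·b². Values are relative to start volume, compared with placebo by Student's t test, and mice were killed on day 30.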

SMILES | GI50 [5] [µM] | IC50 [5] [µM] | GI50 (A549) [µM] | IC50 (A549) [µM] | GI50 (HepG2) [µM] | IC50 (HepG2) [µM] | GI50 (HeLa) [µM] | IC50 (HeLa) [µM] | GI50 (HT-29 [6]) [µM] | IC50 (HT-29 [6]) [µM] | GI50 (AGS) [µM] | IC50 (AGS) [µM] | GI50 (MCF7) [µM] | IC50 (MCF7) [µM] | GI50 [7] [µM] | IC50 [7] [µM] | GI50 (PC-3) [µM] | IC50 (PC-3) [µM] | IC50 (U-937) [µM] | IC50 (THP-1) [µM] | also measured
CC[C@@]1(O)C(=O)OCc2c1cc1n(c2=O)Cc2cc3ccccc3nc2-1 [CAMPTOTHECIN] | 0.08 | 1.7 | 0.01 | 0.04 | 0.1 | 0.2 | 0.04 | 0.2 | 0.03 | 0.4 | 0.01 | 0.02 | 0.01 | 1.1 | 0.01 | 0.06 | 0.7 | 1.4 | 0.3 | 0.6 | Activity (HT-29 [1]): Active; Activity (HT-29 [2]): Active; Activity (HT-29 [3]): 44.8%; Activity [4]: 84%; IC50 (K562): 1.4 µM; Activity (HT-29 [8]): Active; Activity (HT-29 [9]): Active; Activity (HT-29 [10]): Active
C[C@H]1COc2c(N3CCN(C)CC3)c(F)cc3c(=O)c(-c4nc5ccc([N+](=O)[O-])cc5s4)cn1c23 | > 10 | > 10 | 3.9 | > 10 | 7.6 | > 10 | > 10 | > 10 | 5 | 10 | 7 | 8.8 | > 10 | > 10 | > 10 | > 10 | 1.8 | 9.9 | > 10 | > 10 | IC50 (KB): 0.6 µM; IC50 (A2780): 1.2 µM; IC50 (Bel-7402): 2 µM; IC50 (K562): > 10 µM; inhibition [11]: inactive; solubility [12]: Insoluble
CC[C@@]1(O)C(=O)OCc2c1cc1n(c2=O)Cc2cc3c(CN(C)C)c(O)ccc3nc2-1 [TOPOTECAN] | 0.9 | 2 | 0.9 | 1.9 | 1.2 | 1.6 | 0.08 | 1.6 | 0.08 | 0.4 | 0.1 | 0.3 | 0.8 | 2 | 0.4 | 1.4 | 1.3 | 2 | 1.1 | 1.5 | Activity (HT-29 [1]): Active; Activity (HT-29 [2]): Active; Activity (HT-29 [3]): 40.5%; Activity (HT-29 [13]): 76%; IC50 (K562): 1.7 µM; Activity (HT-29 [8]): Active; Activity (HT-29 [9]): Active; Activity (HT-29 [10]): Active
CCn1cc(-c2nc3ccc(N)cc3[nH]2)c(=O)c2cc(F)c(N3CCN(C)CC3)cc21 | > 10 | > 10 | 1 | > 10 | > 10 | > 10 | > 10 | > 10 | > 10 | > 10 | 10 | > 10 | > 10 | > 10 | > 10 | > 10 | > 10 | > 10 | > 10 | > 10 | IC50 (KB): > 50 µM; IC50 (A2780): > 50 µM; IC50 (Bel-7402): > 50 µM; IC50 (K562): > 10 µM
CCn1cc(-c2nc3ccc(N)cc3[nH]2)c(=O)c2cc(F)c(N3CCNCC3)nc21 | > 10 | > 10 | 0.5 | > 10 | > 10 | > 10 | > 10 | > 10 | > 10 | > 10 | 6.7 | 9.2 | > 10 | > 10 | > 10 | > 10 | > 10 | > 10 | > 10 | 8.2 | IC50 (KB): 30.1 µM; IC50 (A2780): 42.3 µM; IC50 (Bel-7402): 93.3 µM; IC50 (K562): > 10 µM
